ChEMBL document CHEMBL3271941, “Synthesis of 5,6-dihydro-8(7H)-quinolinone thiosemicarbazones as potential antitumor agents” (J Med Chem, 1977)
Active and inactive are the calls of the source. No cut-off for these calls is given here.

Key:
[1] = system: Mus musculus; test: Toxicity in CDF1 mouse allografted with mouse P388 cells assessed as change in body weight at 20 mg/kg administered daily for 6 days starting 24 hrs after tumor implantation (reference value: -2.4%); assay type: organism-based; parameters: dose 20 mg/kg; settings: in vivo
[2] = target: Alkaline phosphatase (Escherichia coli K-12) (UniProt P00634); test: Inhibition of Escherichia coli alkaline phosphatase assessed as p-nitrophenol formation using p-nitrophenyl phosphate as substrate up to 100 uM treated 15 mins prior to substrate addition by spectrophotometric analysis
Method in brief: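 E. coli alkaline phosphatase (0.021 unit) in 1 M Tris-HCl pH 9.0, preincubated 15 min at 37 °C with inhibitor added in 50% DMSO. Reaction started with 10^-3 M p-nitrophenyl phosphate. Initial rise in absorbance at 410 nm read at room temperature in a 1-cm cell. Controls had enzyme preincubated 15 min with 50% DMSO alone.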

[3] = Stability of the compound measured under neutral conditions; assay type: physicochemical
[4] = system: P388; test: Antineoplastic activity against mouse P388 cells allografted in CDF1 mouse assessed as prolongation of host survival time at 5 mg/kg administered daily for 6 days starting 24 hrs after tumor implantation relative to control; assay type: functional
Method in brief: (§1)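 P388 leukemia (1×10^6 cells, intraperitoneal) in female CDF1 mice; dosing once daily for 6 consecutive days beginning 24 h post-implantation, 5-15 mice per group. Activity expressed as % T/C, the ratio of survival time of treated to untreated control animals. Daily weighing gave percent body-weight change over the treatment period as a toxicity measure.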

[5] = system: Mus musculus; test: Toxicity in CDF1 mouse allografted with mouse P388 cells assessed as change in body weight at 10 mg/kg administered daily for 6 days starting 24 hrs after tumor implantation (reference value: -2.4%); assay type: organism-based; parameters: dose 10 mg/kg; settings: in vivo
[6] = system: P388; test: Antineoplastic activity against mouse P388 cells allografted in CDF1 mouse assessed as host survival time at 20 mg/kg administered daily for 6 days starting 24 hrs after tumor implantation (reference value: 11.2 +/- 0.4 days); assay type: functional
[7] = system: Mus musculus; test: Toxicity in CDF1 mouse allografted with mouse P388 cells assessed as change in body weight at 5 mg/kg administered daily for 6 days starting 24 hrs after tumor implantation (reference value: -2.4%); assay type: organism-based; parameters: dose 5 mg/kg; settings: in vivo
[8] = system: P388; test: Antineoplastic activity against mouse P388 cells allografted in CDF1 mouse assessed as host survival time at 10 mg/kg administered daily for 6 days starting 24 hrs after tumor implantation (reference value: 11.2 +/- 0.4 days); assay type: functional
[9] = system: P388; test: Antineoplastic activity against mouse P388 cells allografted in CDF1 mouse assessed as prolongation of host survival time at 10 mg/kg administered daily for 6 days starting 24 hrs after tumor implantation relative to control; assay type: functional; method in brief: as §1
[10] = system: P388; test: Antineoplastic activity against mouse P388 cells allografted in CDF1 mouse assessed as host survival time at 5 mg/kg administered daily for 6 days starting 24 hrs after tumor implantation (reference value: 11.2 +/- 0.4 days); assay type: functional
[11] = system: P388; test: Antineoplastic activity against mouse P388 cells allografted in CDF1 mouse assessed as prolongation of host survival time at 20 mg/kg administered daily for 6 days starting 24 hrs after tumor implantation relative to control; assay type: functional; method in brief: as §1
[12] = Stability of the compound in ethanol with sodium ethoxide assessed as isomerization; assay type: physicochemical
[13] = system: Mus musculus; test: Toxicity in CDF1 mouse allografted with mouse P388 cells assessed as change in body weight at 2.5 mg/kg administered daily for 6 days starting 24 hrs after tumor implantation (reference value: -2.4%); assay type: organism-based; parameters: dose 2.5 mg/kg; settings: in vivo
[14] = system: P388; test: Antineoplastic activity against mouse P388 cells allografted in CDF1 mouse assessed as host survival time at 2.5 mg/kg administered daily for 6 days starting 24 hrs after tumor implantation (reference value: 11.2 +/- 0.4 days); assay type: functional
[15] = system: P388; test: Antineoplastic activity against mouse P388 cells allografted in CDF1 mouse assessed as prolongation of host survival time at 2.5 mg/kg administered daily for 6 days starting 24 hrs after tumor implantation relative to control; assay type: functional; method in brief: as §1

Alkaline phosphatase (Escherichia coli K-12), sequence (P00634 whole entry): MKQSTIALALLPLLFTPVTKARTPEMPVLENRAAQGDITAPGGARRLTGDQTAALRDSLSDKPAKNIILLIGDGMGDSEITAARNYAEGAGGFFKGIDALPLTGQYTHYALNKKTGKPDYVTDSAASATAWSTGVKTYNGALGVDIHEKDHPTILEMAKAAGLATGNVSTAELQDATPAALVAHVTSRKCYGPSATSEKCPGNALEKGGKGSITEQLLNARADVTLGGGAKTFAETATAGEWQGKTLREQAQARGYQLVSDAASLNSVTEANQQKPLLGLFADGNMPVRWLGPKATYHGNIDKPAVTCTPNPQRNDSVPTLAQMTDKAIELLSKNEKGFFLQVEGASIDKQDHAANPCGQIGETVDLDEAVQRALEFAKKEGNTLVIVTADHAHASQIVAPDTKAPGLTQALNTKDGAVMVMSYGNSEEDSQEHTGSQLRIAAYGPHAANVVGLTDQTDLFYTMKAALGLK

**Q.** Which Activity [1] does the source give for NC(=S)N/N=C1/CCCc2cccnc21 here?
**A.** The Activity was -30.8%.

**Q.** What about the inhibition [2] of the same compound?
**A.** Its inhibition is “inactive”.

**Q.** What about the Stability [3] of the same compound?
**A.** Its Stability is “Stable”.

**Q.** And the T/C [4]?
**A.** The T/C was 116%.

**Q.** And the Activity [5]?
**A.** Its Activity is -21.5%.

**Q.** And the Time [6]?
**A.** Its Time is 9.2 days.

**Q.** And the Activity [7]?
**A.** Its Activity is 6.7%.

**Q.** What about the Time [8] of the same compound?
**A.** The Time was 15.8 days.

**Q.** What about the T/C [9] of the same compound?
**A.** Its T/C is 141%.

**Q.** And the Time [10]?
**A.** The Time was 13 days.

**Q.** What about the T/C [11] of the same compound?
**A.** The T/C was 73%.

**Q.** What about the Stability [12] of the same compound?
**A.** Its Stability is “Unstable”.

**Q.** For C=CCNC(=S)N/N=C1/CCCc2cccnc21, which inhibition [2] is on record?
**A.** Its inhibition is “inactive”.

**Q.** What about the Stability [3] of the same compound?
**A.** The Stability was “Stable”.

**Q.** And the Activity [13]?
**A.** The Activity was 4.6%.

**Q.** And the T/C [4]?
**A.** Its T/C is 88%.

**Q.** What about the Time [14] of the same compound?
**A.** The Time was 10.2 days.

**Q.** What about the Activity [5] of the same compound?
**A.** Its Activity is -6.1%.

**Q.** What about the T/C [15] of the same compound?
**A.** Its T/C is 91%.

**Q.** What about the Activity [7] of the same compound?
**A.** Its Activity is 0%.

**Q.** And the Time [8]?
**A.** The Time was 7.8 days.

**Q.** What about the T/C [9] of the same compound?
**A.** Its T/C is 70%.

**Q.** And the Time [10]?
**A.** The Time was 9.8 days.

**Q.** And the Stability [12]?
**A.** Its Stability is “Unstable”.

**Q.** With CNC(=S)N/N=C1\CCCc2cccnc21 as the compound, how does the inhibition [2] read?
**A.** Its inhibition is “inactive”.

**Q.** And the Activity [13]?
**A.** The Activity was -9.3%.

**Q.** And the T/C [4]?
**A.** The T/C was 143%.

**Q.** What about the Time [14] of the same compound?
**A.** The Time was 13.4 days.

**Q.** What about the T/C [15] of the same compound?
**A.** Its T/C is 119%.

**Q.** And the Activity [7]?
**A.** The Activity was -12%.

**Q.** What about the Time [8] of the same compound?
**A.** The Time was 2 days.

**Q.** And the T/C [9]?
**A.** Its T/C is 18%.

**Q.** What about the Time [10] of the same compound?
**A.** The Time was 16 days.

**Q.** For CNC(=S)N/N=C1/CCCc2cccnc21, which inhibition [2] is on record?
**A.** The inhibition was “inactive”.

**Q.** What about the Stability [3] of the same compound?
**A.** The Stability was “Stable”.

**Q.** And the T/C [4]?
**A.** Its T/C is 107%.

**Q.** And the Activity [5]?
**A.** Its Activity is -10.8%.

**Q.** And the Time [6]?
**A.** Its Time is 2 days.

**Q.** And the Activity [7]?
**A.** The Activity was -7.7%.

**Q.** And the Time [8]?
**A.** Its Time is 13.6 days.

**Q.** And the T/C [9]?
**A.** Its T/C is 121%.

**Q.** What about the Time [10] of the same compound?
**A.** The Time was 12 days.

**Q.** What about the T/C [11] of the same compound?
**A.** The T/C was 18%.

**Q.** And the Stability [12]?
**A.** Its Stability is “Unstable”.

**Q.** For C=CCNC(=S)N/N=C1\CCCc2cccnc21, which inhibition [2] is on record?
**A.** The inhibition was “inactive”.

**Q.** And the Activity [13]?
**A.** Its Activity is 0.7%.

**Q.** What about the T/C [4] of the same compound?
**A.** The T/C was 118%.

**Q.** What about the Time [14] of the same compound?
**A.** Its Time is 11.2 days.

**Q.** What about the Activity [5] of the same compound?
**A.** The Activity was -9.1%.

**Q.** And the T/C [15]?
**A.** The T/C was 100%.

**Q.** And the Activity [7]?
**A.** Its Activity is -8.4%.

**Q.** What about the Time [8] of the same compound?
**A.** The Time was 14 days.

**Q.** And the T/C [9]?
**A.** The T/C was 125%.

**Q.** What about the Time [10] of the same compound?
**A.** Its Time is 13.2 days.

**Q.** What does the source list for NC(=S)N/N=C1\CCCc2cccnc21?
**A.** inhibition [2]: inactive; Activity [13]: -5.3%; T/C [4]: 106%; Time [14]: 11.6 days; Activity [5]: -10.7%; T/C [15]: 104%; Activity [7]: -3.8%; Time [8]: 14.8 days; T/C [9]: 132%; Time [10]: 11.8 days
